Measurements taken from ChEMBL document CHEMBL1125771, “Synthesis, activation, and cytotoxicity of aldophosphamide analogues” (J Med Chem, 1991).

Key:
L1210 [1] = experiment: In vitro antitumor activity against cyclophosphamide-resistant L1210/CP cells; type: functional, Mus musculus
Outline: (§1)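 Clonogenic survival assay in wild-type or cyclophosphamide-resistant L1210 and P388 cells with 1-h drug exposure. LC99 is the concentration that lowers colony formation to 1% of control. It comes from linear regression of log surviving fraction vs concentration over the linear portion, using at least three determinations. Standard errors are within ±10%.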

P388 [2] = experiment: In vitro antitumor activity against wild-type P388/0 cells; type: functional, Mus musculus; outline: as §1
P388 [3] = experiment: In vitro antitumor activity against cyclophosphamide-resistant P388/CP cells; type: functional, Mus musculus; outline: as §1
L1210 [4] = experiment: In vitro antitumor activity against wild-type L1210/0 cells; type: functional, Mus musculus; outline: as §1
L1210 [5] = experiment: In vivo antitumor activity against intraperitoneal murine wild type L1210 Leukemia cells at 510 umol/kg; type: functional, Mus musculus
L1210 [6] = experiment: In vivo antitumor activity against intraperitoneal murine wild type L1210 Leukemia cells at 340 umol/kg; type: functional, Mus musculus
L1210 [7] = experiment: In vivo antitumor activity against intraperitoneal murine wild type L1210 Leukemia cells at 170 umol/kg; type: functional, Mus musculus
P388 [8] = experiment: Ratio of resistance factor LC99 […] to that of LC99 […]; type: functional, Mus musculus
Outline: (§2)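 Resistance factor is LC99 in the cyclophosphamide-resistant line divided by LC99 in the wild-type line. Each LC99 is from a clonogenic assay with 1-h drug exposure: the concentration that reduces colonies to 1% of control, by linear regression of log survival vs concentration from at least three determinations.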

L1210 [9] = experiment: Ratio of resistance factor LC99 […] to that of LC99 […]; type: functional, Mus musculus; outline: as §2
[10] = Hydrolysis rate constant at pH 7.4 and 12.5 mM HEPES buffer; type: ADME
Outline: (§3)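 Spectrophotometric hydrolysis assay of model perhydrooxazines at 37 °C. Buffer strength was varied by mixing a stock of 0.25 M HEPES, phenol red (10 mg/100 mL) and KCl (μ = 0.20) with a matching stock that lacked HEPES. Substrate was added in DMSO (1:4 v/v) at a perhydrooxazine:buffer molar ratio of 0.1, with DMSO in the reference cell. The phenol red absorbance rise at 560 nm was read over 1 h. k came from the slope of ln(A∞ − At) vs time.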

[11] = Hydrolysis rate constant at pH 7.4 and 50 mM HEPES buffer; type: ADME; outline: as §3
[12] = Hydrolysis rate constant at pH 7.4 and 25 mM HEPES buffer; type: ADME; outline: as §3
[13] = Hydrolysis rate constant at pH 7 and 25 mM HEPES buffer; type: ADME; outline: as §3
[14] = Hydrolysis rate constant at pH 6.8 and 25 mM HEPES buffer; type: ADME; outline: as §3
[15] = Hydrolysis rate constant at pH 7.8 and 25 mM HEPES buffer; type: ADME; outline: as §3

Row | SMILES | LC99 (L1210 [1]) | LC99 (P388 [2]) | LC99 (P388 [3]) | LC99 (L1210 [4]) | T/C (L1210 [5]) | T/C (L1210 [6]) | T/C (L1210 [7]) | RF (P388 [8]) | RF (L1210 [9]) | khydr [10] | khydr [11] | khydr [12] | khydr [13] | khydr [14] | khydr [15]
1 | CCN(CC)P(=O)(OCCC1NC(C)(C)CC(C)O1)N(CC)CC (stereo unspecified) | >200 µM | >200 µM | >200 µM | >200 µM |  |  |  |  |  |  |  |  |  |  | 
2 | CC1CC(C)(C)NC(CC(OP(=O)(N(CCCl)CCCl)N(CCCl)CCCl)c2ccccc2)O1 (stereo unspecified) | 3 µM | 2 µM | 2 µM | 2 µM | 170% | 150% | 125% | 1 | 1.5 |  |  |  |  |  | 
3 | CC1CC(C)(C)NC(CCOP(N)(=O)N(CCCl)CCCl)O1 (stereo unspecified) | 145 µM | 19 µM | 92 µM | 21 µM | 167% | 144% | 144% | 4.8 | 6.9 |  |  |  |  |  | 
4 | CC[C@H]1NC(C)(C)C[C@@H](C)O1 |  |  |  |  |  |  |  |  |  | 0.0088 min⁻¹ | 0.0086 min⁻¹ | 0.0085 min⁻¹ |  |  | 
5 | CC1CC(C)(C)NC(CC(OP(N)(=O)N(CCCl)CCCl)c2ccccc2)O1 (stereo unspecified) | 14 µM | 7 µM | 10 µM | 13 µM |  | 125% | 125% | 1.4 | 1.1 |  |  |  |  |  | 
6 | CC1CC(C)(C)NC(CCOP(=O)(N(CCCl)CCCl)N2CCOCC2)O1 (stereo unspecified) | 150 µM | 56 µM | 117 µM | 84 µM | 113% | 113% |  | 2.1 | 1.8 |  |  |  |  |  | 
7 | CC1CC(C)(C)NC(CCOP(=O)(N(CCCl)CCCl)N(CCCl)CCCl)O1 (stereo unspecified) | 19 µM | 5 µM | 10 µM | 7 µM |  |  |  | 2 | 2.7 |  |  |  |  |  | 
8 | CCN(CC)P(N)(=O)OC(CC1NC(C)(C)CC(C)O1)c1ccccc1 (stereo unspecified) | >200 µM | >200 µM | >200 µM | >200 µM |  |  |  |  |  |  |  |  |  |  | 
9 | CC1CC(C)(C)NC(CC(OP(=O)(N(CCCl)CCCl)N2CCOCC2)c2ccccc2)O1 (stereo unspecified) | 38 µM | 16 µM | 22 µM | 28 µM | 111% | 100% | 100% | 1.4 | 1.4 |  |  |  |  |  | 
10 | C[C@@H]1CC(C)(C)N[C@H](CCc2ccccc2)O1 |  |  |  |  |  |  |  |  |  | 0.0086 min⁻¹ | 0.0095 min⁻¹ | 0.0094 min⁻¹ | 0.0065 min⁻¹ | 0.0042 min⁻¹ | 0.0082 min⁻¹
